Compound activity: PubChem, several laboratories
PAFAH1B2 FP inh: PAFAH1B2 (human) inhibition; P68402; recombinant PAFAH1B2, FP-rhodamine activity probe, fluorescence polarization; inhibition, % at 3.39 µM; 340,000 compounds, 1.2% hits; AID 492953;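 active = inhibition above the mean of all tested compounds plus 3 SD, cut at about 24% in these data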
Target sequence (P68402 whole entry, looked up): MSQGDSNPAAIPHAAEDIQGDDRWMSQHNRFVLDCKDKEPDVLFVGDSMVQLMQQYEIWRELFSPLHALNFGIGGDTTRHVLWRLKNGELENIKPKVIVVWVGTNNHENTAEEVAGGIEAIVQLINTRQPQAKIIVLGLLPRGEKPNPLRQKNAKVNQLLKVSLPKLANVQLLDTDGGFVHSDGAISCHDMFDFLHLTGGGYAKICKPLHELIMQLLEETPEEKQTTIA
UCH37 inh: human UCH37 deubiquitinating enzyme inhibition. purified proteasome/UCH37, Ub-AMC cleavage fluorescence. inhibition, % (test concentration not listed). 330,000 compounds, 0.33% hits;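 active = mean inhibition over replicate wells above about 20%, limit read from the data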
Target sequence (Q9Y5K5 whole entry, looked up): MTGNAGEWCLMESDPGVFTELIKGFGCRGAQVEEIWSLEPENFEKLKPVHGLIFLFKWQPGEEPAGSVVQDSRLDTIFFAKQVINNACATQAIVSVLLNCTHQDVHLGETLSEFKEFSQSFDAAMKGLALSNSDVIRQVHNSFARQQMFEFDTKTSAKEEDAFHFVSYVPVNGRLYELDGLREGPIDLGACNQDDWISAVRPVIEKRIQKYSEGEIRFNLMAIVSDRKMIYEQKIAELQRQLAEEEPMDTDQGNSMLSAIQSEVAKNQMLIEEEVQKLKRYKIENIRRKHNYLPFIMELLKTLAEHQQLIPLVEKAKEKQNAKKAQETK
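Material: Human UCH37 enzyme supplied as purified proteasome complex | Schedule: 30 min preincubation with enzyme, 25 min cleavage at room temperature | Detection: AMC fluorescence 355/460 nm | Measure: % inhibition of Ub-AMC cleavage fluorescence | Controls: Wells without proteasome as full block, compound-free enzyme plus substrate as uninhibited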
PAFAH1B3 inh: blocks human PAF acetylhydrolase 1B catalytic subunit 3. Q15102. recombinant PAFAH1B3, FP-rhodamine probe, fluorescence polarization. inhibition, % at 3.39 µM. 340,000 compounds, 0.28% hits;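 active = inhibition above the screen-wide average of all tested compounds plus 3 SD, cut at about 25% in these data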
pPAFAH inh: pPAFAH (human) enzyme inhibition; Q13093; recombinant pPAFAH, FP-rhodamine probe fluorescence polarization; inhibition, % at 3.39 µM; 330,000 compounds, 1.5% hits;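 active = inhibition above the mean inhibition across the screen plus 3 SD, cut at about 25% in these data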;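 note: inhibitors block binding of the rhodamine activity-based probe so polarization drops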
PAFAH2 inh: inhibitors of human PAFAH2 | Q99487 | recombinant PAFAH2, FP-rhodamine activity probe, fluorescence polarization | inhibition, % at 3.39 µM | 340,000 compounds, 0.99% hits | AID 492956;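 active = inhibition above the mean over all tested compounds plus 3 SD, cut at about 30% in these data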;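 note: inhibitors block probe labeling of enzyme so polarization drops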
GRIN3A LBD mod: NR3A (human) ligand-binding domain modulation; NR3A LBD differential scanning fluorimetry, Tm shift; 0% = protein alone, 100% = glycine-bound protein; Tm shift relative to glycine control, % at 25 µM; 340,000 compounds, 2.5% hits; AID 1259313;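 active = melting temperature shift of at least 10% of the positive control shift, at one fixed dose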
Hits are given with their value. An excerpt weighted towards active compounds, which were near 4.8% of everything screened.

O=C(COC(=O)c1ccc(Cl)cc1)NC(=O)NC1CCCC1 was read as PAFAH1B2 FP inh inactive, UCH37 inh inactive, PAFAH1B3 inh inactive and PAFAH2 inh inactive.
`CCCCNC(=O)c1onc(CSc2ccccc2)c1C(=O)NCCCC` gave PAFAH1B2 FP inh inactive, UCH37 inh inactive, PAFAH1B3 inh inactive, pPAFAH inh inactive, PAFAH2 inh inactive and GRIN3A LBD mod inactive.
`CCS(=O)(=O)Nc1ccc(-c2cc(-c3ccccc3)c3cc(C)ccc3n2)cc1` gave PAFAH1B2 FP inh inactive, UCH37 inh inactive, PAFAH1B3 inh inactive, pPAFAH inh inactive, PAFAH2 inh inactive and GRIN3A LBD mod 10.
Screening Cc1ccnc(Nc2nc(-c3c(C)nc4sccn34)cs2)c1 returned PAFAH1B2 FP inh inactive, UCH37 inh inactive, PAFAH1B3 inh inactive, pPAFAH inh inactive, PAFAH2 inh inactive and GRIN3A LBD mod 16.4.
CC(NC(=O)c1cc2cc(Br)ccc2oc1=N)c1ccccc1 (centres undefined) was read as PAFAH1B2 FP inh 37, UCH37 inh inactive, PAFAH1B3 inh inactive, pPAFAH inh inactive, PAFAH2 inh inactive and GRIN3A LBD mod inactive.
Screening Cn1cccc1CC(=O)NN=Cc1ccccc1 returned UCH37 inh inactive.
For COc1c(Br)cc([N+](=O)[O-])c(OC)c1C(=O)NC(=O)Nc1cc(Cl)cc(Cl)c1 the results were PAFAH1B2 FP inh inactive, UCH37 inh inactive, PAFAH1B3 inh inactive, pPAFAH inh inactive, PAFAH2 inh inactive and GRIN3A LBD mod 13.
CC(C)C(=O)COc1c2occc2cc2ccc(=O)oc12 was read as PAFAH1B2 FP inh inactive, UCH37 inh inactive, PAFAH1B3 inh inactive, pPAFAH inh inactive, PAFAH2 inh inactive and GRIN3A LBD mod inactive.
Screening O=C(Nc1ccccn1)c1ccc(S(=O)(=O)c2ccc(Cl)cc2)cc1 returned PAFAH1B2 FP inh 24, UCH37 inh inactive, PAFAH1B3 inh inactive, pPAFAH inh inactive, PAFAH2 inh inactive and GRIN3A LBD mod inactive.
For Oc1c(I)cc(I)c2cccnc12 the results were PAFAH1B2 FP inh inactive, UCH37 inh inactive, PAFAH1B3 inh inactive, pPAFAH inh 33, PAFAH2 inh inactive and GRIN3A LBD mod inactive.
For C=CCSC1=N/C(=C\c2ccc(C(=O)O)cc2)C(=O)S1 the results were PAFAH1B2 FP inh inactive, UCH37 inh inactive, PAFAH1B3 inh inactive, pPAFAH inh inactive, PAFAH2 inh inactive and GRIN3A LBD mod inactive.
`CCOC(=O)N1CCN(C(=O)c2ccc(S(=O)(=O)Nc3ccc(C)cc3)cc2)CC1` gave PAFAH1B2 FP inh inactive, UCH37 inh inactive, PAFAH1B3 inh inactive, pPAFAH inh inactive, PAFAH2 inh inactive and GRIN3A LBD mod inactive.
Cc1c(CCC(=O)O)c(=O)oc2cc(OCc3ccccc3Br)ccc12 was read as PAFAH1B2 FP inh inactive, UCH37 inh inactive, PAFAH1B3 inh inactive, pPAFAH inh 33, PAFAH2 inh inactive and GRIN3A LBD mod inactive.
`CCN1C(=O)N(CC)C(O)(c2ccccc2)C1(O)c1ccccc1` (centres undefined) gave PAFAH1B2 FP inh inactive, UCH37 inh inactive, PAFAH1B3 inh inactive, pPAFAH inh inactive, PAFAH2 inh inactive and GRIN3A LBD mod inactive.
Cc1ccc(CCNC(=O)C2CCCN(S(=O)(=O)c3c(C)noc3/C=C/N(C)C)C2)cc1 (centres undefined) was read as PAFAH1B2 FP inh 36.2, UCH37 inh inactive, PAFAH1B3 inh inactive, pPAFAH inh inactive, PAFAH2 inh inactive and GRIN3A LBD mod inactive.
Cc1ccc(C(=O)Nc2nc(C)c(C(=O)Nc3ccc4c(c3)CCC4)s2)cc1 was read as PAFAH1B2 FP inh inactive, UCH37 inh inactive, PAFAH1B3 inh inactive, pPAFAH inh inactive, PAFAH2 inh inactive and GRIN3A LBD mod 18.9.
`CCN(CC)c1ccc(C=NN2CCN(c3ccccn3)CC2)cc1` gave UCH37 inh inactive.
For Nc1ccc(NC(=S)Nc2ccccc2)cc1 the results were PAFAH1B2 FP inh inactive, UCH37 inh inactive, PAFAH1B3 inh inactive, PAFAH2 inh inactive and GRIN3A LBD mod 25.
Screening CN(C)c1ccc(Cc2cc3c(O)ccc(O)c3cc(Cc3ccc(N(C)C)cc3)c2=O)cc1 returned PAFAH1B2 FP inh inactive, PAFAH1B3 inh 34.0, PAFAH2 inh 39.0 and GRIN3A LBD mod inactive.
Screening Cc1ccc(NS(=O)(=O)c2ccc(C(=O)N3CCC3)cc2)cc1 returned PAFAH1B2 FP inh inactive, UCH37 inh inactive, PAFAH1B3 inh inactive, pPAFAH inh 27.5, PAFAH2 inh inactive and GRIN3A LBD mod inactive.
For CN1CCN(N=C2C(=O)Nc3ccc([N+](=O)[O-])cc32)CC1 the results were UCH37 inh inactive.
For Cn1c(O)c(C2=c3ccccc3=NC2=O)[nH]c1=S the results were PAFAH1B2 FP inh inactive, PAFAH1B3 inh inactive, pPAFAH inh inactive, PAFAH2 inh inactive and GRIN3A LBD mod inactive.
Screening Cc1ccc(NC(=S)Nc2ccc(OC(F)F)c(Cl)c2)cc1Cl returned PAFAH1B2 FP inh inactive, UCH37 inh inactive, PAFAH1B3 inh inactive, pPAFAH inh inactive, PAFAH2 inh inactive and GRIN3A LBD mod 38.
`CC(=O)Nc1ccc(NC(=O)c2cc(-c3cc(C)cc(C)c3O)n[nH]2)cc1` gave PAFAH1B2 FP inh inactive, UCH37 inh inactive, PAFAH1B3 inh inactive, pPAFAH inh inactive, PAFAH2 inh inactive and GRIN3A LBD mod 35.
Screening O=C(Nc1ccc(-c2cn3ccsc3n2)cc1)c1ccc(F)c(S(=O)(=O)N2CCOCC2)c1 returned PAFAH1B2 FP inh inactive, UCH37 inh inactive, PAFAH1B3 inh inactive, pPAFAH inh inactive, PAFAH2 inh inactive and GRIN3A LBD mod 25.
C/C(=C\C(=O)c1ccc(Br)cc1)NCc1ccc2c(c1)OCO2 was read as PAFAH1B2 FP inh inactive, UCH37 inh inactive, PAFAH1B3 inh inactive, pPAFAH inh inactive, PAFAH2 inh inactive and GRIN3A LBD mod inactive.
`Nn1c(SCC(=O)N2CCN(S(=O)(=O)c3ccc(Cl)cc3)CC2)nnc1-c1cccs1` gave PAFAH1B2 FP inh inactive, UCH37 inh inactive, PAFAH1B3 inh inactive, pPAFAH inh 30.6, PAFAH2 inh inactive and GRIN3A LBD mod inactive.
For COc1ccc(C=NNc2nc(Nc3ccccc3)nc(N3CCCC3)n2)cc1[N+](=O)[O-] the results were UCH37 inh inactive.
For Cn1c(SCC(=O)Nc2cccc(F)c2)nc2c([nH]c3ccccc32)c1=O the results were PAFAH1B2 FP inh inactive, UCH37 inh inactive, PAFAH1B3 inh inactive, pPAFAH inh inactive, PAFAH2 inh inactive and GRIN3A LBD mod 29.5.
CCOC(=O)c1sc2ncn(N=Cc3ccc(O)cc3)c(=O)c2c1C was read as UCH37 inh inactive.
Screening Cn1c(SCC(=O)Nc2ccc(F)cc2)nc2c([nH]c3ccccc32)c1=O returned PAFAH1B2 FP inh inactive, UCH37 inh inactive, PAFAH1B3 inh inactive, pPAFAH inh inactive, PAFAH2 inh inactive and GRIN3A LBD mod inactive.
Cc1cccc(NCc2cccc3ccccc23)n1 was read as PAFAH1B2 FP inh inactive, UCH37 inh inactive, PAFAH1B3 inh inactive, pPAFAH inh inactive, PAFAH2 inh inactive and GRIN3A LBD mod inactive.
`Oc1ccccc1-c1cc(-c2ccco2)[nH]n1` gave PAFAH1B2 FP inh inactive, UCH37 inh inactive, PAFAH1B3 inh inactive, pPAFAH inh inactive, PAFAH2 inh inactive and GRIN3A LBD mod inactive.
`CCC(=O)OCC(=O)Nc1ccc2c(c1)OCO2` gave PAFAH1B2 FP inh inactive, UCH37 inh inactive, PAFAH1B3 inh inactive, pPAFAH inh inactive, PAFAH2 inh inactive and GRIN3A LBD mod inactive.
For COc1cc(C[C@@H](C)[C@@H](C)Cc2ccc(O)c(OC)c2)ccc1O the results were PAFAH1B2 FP inh 26.5, UCH37 inh inactive, PAFAH1B3 inh inactive, pPAFAH inh inactive, PAFAH2 inh inactive and GRIN3A LBD mod inactive.
